In PMC5035150 (Journal of biological inorganic chemistry : JBIC : a …, 2015):
Like-named read-outs stand apart in the source and are kept apart here.

Tests used:
[1] = tested on: KB-3-1 human cervical carcinoma cell line; experiment: Cytotoxicity, CellTiter-Glo, monolayer; assay type: cell-based
Method in brief: (§1)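 Monolayers in DMEM (4.5 g/L glucose, L-glutamine, penicillin/streptomycin, 10% FBS) at 37 °C, 5% CO2. […] Cells at 1000/well grown 24 h, then given test compound (from DMF, DMSO or 3 mM saline stock) as 1:3 serial dilutions in DMEM, DMF at most 0.25% final. After 72 h, CellTiter-Glo luminescence read, in triplicate.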

[2] = tested on: cisplatin-resistant KB CP.5 cells; experiment: Cytotoxicity, CellTiter-Glo, monolayer; assay type: cell-based, human
Method in brief: as §1

[3] = tested on: cisplatin-resistant KB CP20 cells; experiment: Cytotoxicity, CellTiter-Glo, monolayer; assay type: cell-based, human; conditions: for IC50: read-out: IC50 KB CP20, 72 h; for resistance of CP20 cells: relative to parent KB-3-1 cells, monolayer (Table 1 data)
Method in brief: as §1

[4] = tested on: CP20 cells relative to KB-3-1 cells; experiment: Cellular accumulation by flow cytometry; assay type: cell-based, human; conditions: 25 μM, 45 min, normalized to KB-3-1
Method in brief: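 Cells trypsinised (200,000 per tube), washed twice and resuspended in IMDM with 5% FBS containing fluorescent test compound (final 25 μM), then held 45 min at 37 °C. Cells rewashed, resuspended in PBS and kept on ice. FL-1 fluorescence read by flow cytometry (488 nm laser, 10,000 events per sample), normalised to parental KB-3-1 cells.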

Distribution coefficient = conditions: [octanol]:[phosphate-buffered saline, pH 7.2], fluorescence, mean ± SD
[5] = tested on: phosphorylation of histone H2A.X in KB-3-1 cells; experiment: H2AX immunohistochemical staining; assay type: cell-based, human; conditions: 24 h treatment
Method in brief: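 KB-3-1 cells (5 × 10^4 per chamber) grown 24 h, then exposed to Pt complexes (5–100 μM) for 24 h. Cells PBS-washed, fixed in 4% paraformaldehyde and blocked 1 h in PBS/5% normal horse serum/0.3% Triton X-100. Stained overnight at 4 °C with Alexa Fluor 647-conjugated anti-phospho-H2A.X (Ser139) rabbit mAb, counterstained with DAPI (2 μg/mL, 1 h), then imaged for γH2A.X foci by confocal microscopy.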

[6] = pH 7.2
[7] = tested on: KB-3-1 cells grown in Matrigel; experiment: Cytotoxicity in three dimensional Matrigel culture, CellTiter-Glo; assay type: cell-based, human; conditions: KB-3-1, Matrigel
Method in brief: (§2)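 Wells coated with 5 mg/mL Matrigel and gelled 30 min at 37 °C. Cells (1000/well) seeded over it in 2.5 mg/mL Matrigel and grown 1 day (single cells) or 4 days (spheroids). Test compound added as 1:3 serial dilutions in DMEM. Viability by CellTiter-Glo with 60 min lysis, run in triplicate.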

[8] = tested on: CP.5 cells grown in Matrigel; experiment: as above; assay type: cell-based, human; conditions: for IC50: CP.5, Matrigel
Method in brief: as §2

[9] = tested on: cisplatin-resistant cell lines; conditions: cited from earlier work
[10] = read-out: IC50 KB 3-1, solvent DMF, 72 h
[11] = read-out: IC50 KB CP.5, solvent DMF, 72 h
[12] = relative to parent KB-3-1 cells, monolayer (Table 1 data)
[13] = read-out: IC50 2D, KB-3-1, 2D culture (Table 2)
[14] = read-out: IC50 KB 3-1, solvent Saline, 72 h
[15] = read-out: IC50 2D, CP.5, 2D culture (Table 2)
[16] = read-out: IC50 KB CP.5, solvent Saline, 72 h
[17] = read-out: IC50 3D 1 Day, grown 1 day (single-cell suspension)
[18] = read-out: IC50 3D 4 Day, grown 4 days (spheroids)

| Molecule | IC50 [1, 10] [nM] | IC50 [2, 11] [µM] | IC50 ([3]; solvent DMF) [µM] | resistance of CP.5 cells [2, 12] [fold] | resistance of CP20 cells [3] [fold] | IC50 [1, 13] [nM] | IC50 [1, 14] [nM] | IC50 [2, 15] [µM] | IC50 [2, 16] [µM] | IC50 ([3]; solvent Saline) [µM] | IC50 [7, 17] [µM] | IC50 [7, 18] [µM] | IC50 [8, 17] [µM] | IC50 [8, 18] [µM] | reduction in accumulation in cisplatin-resistant cells [9] | other results |
| --- | --- | --- | --- | --- | --- | --- | --- | --- | --- | --- | --- | --- | --- | --- | --- | --- |
| CC1=CC(C)=[N+]2C1=Cc1ccc(CCC(=O)NCCNC(=O)OC(C)(C)C)n1[B-]2(F)F [BODIPY-Boc, tert-Butyl (2-(3-(5,5-Difluoro-7,9-dimethyl-5H-4λ^4,5λ^4-dipyrrolo[1,2-c:2′,1′-f][1,3,2]diazaborinin-3-yl)propanamido)ethyl)carbamate] | 86700 ± 800 | 86.9 ± 4.4 | 53.6 ± 2.9 |  |  |  |  |  |  |  |  |  |  |  |  | reduction of accumulation in CP20 cells versus parent KB-3-1 cells [4]: unaffected; LogD (Distribution coefficient): 2.15 ± 0.023 |
| CC1=CC(C)=[N+]2C1=Cc1ccc(CCC(=O)NCCNC(=O)C3C[NH][Pt]([Cl])([Cl])[NH]3)n1[B-]2(F)F (stereo not drawn) [BODIPY-prop-Pt, [(2,3-Diamino-N-(2-(3-(5,5-difluoro-7,9-dimethyl-5H-4λ^4,5λ^4-dipyrrolo[1,2-c:2′,1′-f][1,3,2]diazaborinin-3-yl)propanamido)ethyl)propanamide)dichloroplatinum (II)]] | 21500 ± 5800 | 44.6 ± 2.7 | 192 ± 50.3 | 2 | 10 |  |  |  |  |  |  |  |  |  |  | γH2A.X foci ([5]; 50 μM): did so at 50 μM; LogD [6]: 0.66 ± 0.011 |
| N.N.[Cl][Pt][Cl] [Cisplatin, cis-[PtCl2(NH3)2]] | 1800 ± 100 | 23.9 ± 5.3 | 125 ± 31.5 | 10 | 60 | 2500 ± 100 | 2500 ± 200 | 21 ± 2.8 | 25.1 ± 3.4 | > 100 | 4.5 ± 0.7 | 9.4 ± 0.7 | 22.9 ± 4.6 | 32.1 ± 6.9 | 50–75% | resistance of CP.5 cells ([2]; 2D (Table 2 data), relative to KB-3-1): 8.4 fold; resistance of CP.5 spheroids ([8]; 3D 4 day, relative to KB-3-1): 3.4 fold; γH2A.X foci / DNA damage response ([5]; 5 μM): strong DNA damage response |
| NCCN.[Cl][Pt][Cl] [[PtCl2(en)]] | 1000 ± 600 | 150 ± 11.8 | > 500 | 40 |  | 4100 ± 200 | 2700 ± 1900 | 107 ± 10.9 | 94.9 ± 8.3 | > 100 | 21.4 ± 1 | 150 | 298 ± 21.8 | > 500 |  | γH2A.X foci / DNA damage response ([5]; 25 μM): strong DNA damage response |
| [Pt(O,O′-cdbca)(NH3)2] [[^14C]carboplatin] |  |  |  |  |  |  |  |  |  |  |  |  |  |  | 50–75% |  |
